PLCg1 inh = PLC-gamma1 (human) inhibition, primary screen; 370,000 tested, 0.84% active; P19174; purified PLC-gamma1, fluorogenic substrate, fluorescence; inhibition, % at 12.2 µM; in the data active = inhibition above about 9.5%
procasp3 activ = procaspase-3 (human) activation; P42574; recombinant procaspase-3 D3A, Ac-DEVD-pNA absorbance 405 nm; activation, % at 8.5 µM; 330,000 tested, 0.11% active;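 active = activation above the mean of all tested compounds plus 3 SD, cut at about 21% in these data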;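 note: 0% = DMSO alone and 100% = DMSO wells spiked with extra 5 µM PC-3 D3A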
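Compound: 8.5 µM single point, 0.8% DMSO / Material: Autoprocessing-dead procaspase-3 D3A mutant enzyme / Timing: 1 h preincubation plus 2 h reaction at 25 °C / Medium: Zinc-free HEPES/NaCl buffer with 0.01% Triton X-100 at pH 7.4 / Technique: 405 nm absorbance of p-nitroaniline, reads at 0 and 120 min / Repeats: one well per compound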
Arr AP2 block = inhibitors of human beta-arrestin and AP2 interaction | inhibition, % at 10 µM | FITC-arrestin peptide / GST-AP2 beads, flow cytometry; AP2 beta2 appendage carries R879A mutation | 340,000 tested, 0.31% active;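 active = inhibition above a set limit, near 3 SD of compounds lacking own fluorescence, cut at about 54% in these data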;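 note: plate controls were DMSO wells for no effect and 5 µM unlabelled arrestin peptide for full effect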
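Assay system: GST-AP2 R879A bound to glutathione beads, E. coli-expressed; Medium: PBS with 0.05% Tween 20 and 0.1% BSA; Also added: fluorescein-tagged arrestin peptide at 50 nM final; Timing: 12 min plus 1 h, RT; Measured by: flow cytometry, FL1 (488/535 nm); Evaluation: percent drop in bead-associated FITC signal.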
PLCb3 inh = blocks human PLC-beta3 enzyme activity. Purified PLC-beta3, fluorogenic substrate, fluorescence. 370,000 tested, 0.18% active. inhibition, % at 12.2 µM. Q01970; in the data active = inhibition above about 11%;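 note: 0% = median of compound wells on plate and 100% = full blocker control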
HGIII-sPLA2 inh = Inhibits HGIII-sPLA2 liposome hydrolysis, primary screen; Q9NZ20; QFRET BODIPY PC-A2 liposome hydrolysis, fluorescence; inhibition, % at 12.2 µM; 370,000 tested, 0.56% active; AID 743126;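 active = inhibition above mean plus 3 SD of compounds lying within the high and low control bounds, cut at about 19% in these data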;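 note: 0% = median of test compound wells and 100% = no enzyme DMSO wells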
Target sequence (Q9NZ20 whole entry, looked up): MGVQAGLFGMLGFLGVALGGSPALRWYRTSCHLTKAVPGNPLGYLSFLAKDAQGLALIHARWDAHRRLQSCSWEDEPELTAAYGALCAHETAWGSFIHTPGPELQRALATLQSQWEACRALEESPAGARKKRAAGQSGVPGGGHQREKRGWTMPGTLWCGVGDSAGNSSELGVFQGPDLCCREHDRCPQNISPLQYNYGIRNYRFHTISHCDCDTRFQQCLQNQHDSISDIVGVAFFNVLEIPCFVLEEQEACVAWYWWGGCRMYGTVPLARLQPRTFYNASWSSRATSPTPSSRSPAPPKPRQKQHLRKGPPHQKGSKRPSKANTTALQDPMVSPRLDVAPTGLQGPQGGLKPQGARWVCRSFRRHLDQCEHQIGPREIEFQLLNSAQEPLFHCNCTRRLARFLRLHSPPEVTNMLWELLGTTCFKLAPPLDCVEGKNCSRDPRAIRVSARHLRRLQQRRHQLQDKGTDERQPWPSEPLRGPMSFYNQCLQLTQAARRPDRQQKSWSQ
procasp7 counter = activates human procaspase-7, counter-screen for procaspase-3 activators; P55210; recombinant procaspase-7, Ac-DEVD-pNA absorbance 405 nm; D23A/D198A/D206A triple mutant, cannot self-cleave; scale: DMSO 0, 5 µM enzyme 100; activation, % at 8.5 µM; 330,000 tested, 0.093% active; AID 463210;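 active = percent activation above the screen-wide mean plus 3 SD, cut at about 25% in these data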
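Assay system: Uncleavable procaspase-7 mutant enzyme | Input: 2 µM procaspase-7 mutant as dispensed | Timing: 1 h compound preincubation, 2 h substrate cleavage, 25 °C | Repeats: One well per compound | Control set: DMSO wells as 0%, DMSO with 5 µM added PC-7 as 100% | Technique: Epi-absorbance of released pNA at 405 nm, two timepoints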
sPLA2 confirm = human GIII-sPLA2 inhibition, confirmation. shares compounds with HGIII-sPLA2 inh. recombinant hGIII-sPLA2, BODIPY PC-A2 QFRET fluorescence. inhibition, % at 12.2 µM. 2,000 tested, 34% active. AID 743280;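 active = mean inhibition across triplicates above the hit cutoff set in the earlier primary screen, cut at about 19% in these data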;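 note: 0% = enzyme with DMSO and 100% = DMSO wells lacking enzyme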
BODIPY interf = 535nm fluorescence interference, HGIII-sPLA2 counter-screen; 2,000 tested, 8.5% active; BODIPY FL product fluorescence interference, QFRET; inhibition, % at 12.2 µM; shares compounds with HGIII-sPLA2 inh;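 active = average inhibition above the solvent-only control mean plus 3 SD, cut at about 6% in these data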;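 note: 0% = DMSO with substrate plus product and 100% = DMSO with substrate alone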
535nm interf DR = 535nm optical interference dose response, HGIII-sPLA2 counter-screen; shares compounds with HGIII-sPLA2 inh; BODIPY FL product fluorescence interference, cell-free; IC50, µM; 240 tested, under 10 active; AID 743455;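 active = IC50 at or below 10 µM; inactive = IC50 above 10 µM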
An asterisk follows results filed as active; . = no result given. Compounds with a hit are over-represented: about 1.9% of the library has one in this group of screens.

SMILES	PLCg1 inh	procasp3 activ	Arr AP2 block	PLCb3 inh	HGIII-sPLA2 inh	procasp7 counter	sPLA2 confirm	BODIPY interf	others
S=c1[nH]nc(-c2ccco2)n1/N=C/c1cccs1	2	-11	-42	0	20*	-10	23*	-4
CCc1cc(=O)oc2cc(OC(C)C(=O)NCc3ccccn3)ccc12 (stereo not given)	-7	2	18	-20	2	-5	.	.
O=C(c1ccco1)N1CCN=C1SCc1c(F)cccc1Cl	0	-3	-7	-2	-1	9	.	.
CCc1ccc2cccc3c2c1N=CN3C	-5	-10	23	-15	22*	-28	22*	4
Cc1nn(CC(=O)Nc2ccc(Cl)cn2)c(C)c1Br	5	7	-27	-2	20*	-6	8	-4
CCC(=O)Nc1ccc(C(=O)NCc2ccccn2)cc1	4	-3	16	-1	20*	10	-1	-2
COc1cnc(-c2ccccn2)nc1Oc1cccc(C(F)(F)F)c1	5	-4	-10	-9	21*	4	8	-16
Fc1ccc(CSc2ccc(-c3ccc4c(c3)OCO4)nn2)cc1	-2	2	7	-1	6	5	.	.
CN(C)c1ccc(N=Nc2nccs2)cc1	1	.	.	5	25*	.	45*	18*
Cc1cc2nc(-c3ccc[nH]c3=O)n(Cc3ccccc3F)c2cc1C	-70	.	1	-104	19*	.	-2	-13
CCCSc1nnc(-c2cccc(S(=O)(=O)N(C)C)c2)n1-c1cc(OC)ccc1OC	2	13	-5	2	-6	0	.	.
CN(Cc1ccco1)S(=O)(=O)c1ccc2c(c1)CCN2C(=O)CC(C)(C)C	-3	.	.	-4	-7	.	.	.
COc1cc(C=NCC2OCCc3ccccc32)cc(OC)c1 (stereo not given)	1	4	-4	-2	20*	0	0	-4
Cc1ccc2nc(NNC(=O)c3ccc4c(c3)OCCO4)sc2c1	-2	-11	0	-4	25*	-11	32*	0	535nm interf DR=>122
COc1ccc(N2CCN(CCCNC(=O)COc3ccc(C)cc3)CC2)cc1	0	.	.	2	9	.	.	.
CCOC(=O)c1c(NC(=O)c2c(C(=O)O)cccc2[N+](=O)[O-])sc2c1CCCC2	7	-8	-10	0	-13	-4	.	.
O=C(O)c1cc([N+](=O)[O-])ccc1Nc1ccccc1	-43	-5	-9	-52	0	-9	.	.
O=C(Nc1cc2c(ccc3ccccc32)oc1=O)C1CCCCC1	-4	10	-1	-9	23*	4	-3	-4
O=S(=O)(c1ccc(Br)cc1)N1CCCC1	4	0	-6	-3	0	-12	.	.
CCNC(=O)N(CC)C[C@H]1N[C@@](Cc2ccccc2)(C(=O)OC)[C@H]2C(=O)N(C)C(=O)[C@@H]12	3	5	-7	3	15	3	.	.
CCCCCCNC(=O)C1CSCCS(=O)(=O)N1Cc1ccccc1 (stereo not given)	1	.	.	1	-1	.	.	.
O=C(NC(=S)NC1CCC(O)CC1)c1ccco1 (stereo not given)	1	4	2	-4	20*	-10	1	-4
O=C(CSc1nc2ccccc2[nH]1)N1CCN(C(=O)c2ccco2)CC1	9	-8	-3	3	19*	-14	1	-4
CCCNC(=O)CSc1n[nH]c(=O)n1CCc1ccccc1	0	7	1	-3	-2	-9	.	.
CO[C@H]([C@H](C)/C=C/N(C)C=O)[C@@H](C)C(=O)CC[C@H](C)[C@H](O)[C@H](C)[C@H]1OC(=O)/C=C/C(C)=C/C[C@H](O)C[C@@H]2C=CC[C@@H](C[C@H](OC)C(C)(O)[C@@H](OC)C[C@@H](OC)[C@@H]1C)O2 (stereo not given in full)	0	.	.	3	-22	.	.	.
SMILES	PLCg1 inh	procasp3 activ	Arr AP2 block	PLCb3 inh	HGIII-sPLA2 inh	procasp7 counter	sPLA2 confirm	BODIPY interf	others
O=C(c1[nH]c(C(F)(F)F)nc1-c1ccccc1)N1CCN(c2ncccn2)CC1	-2	.	.	-3	6	.	.	.
CCc1ccc(OCC(=O)OCC(=O)c2ccc3c(c2)NC(=O)CO3)cc1	1	-1	3	1	-6	0	.	.
Cc1ccc(-c2nnc(Nc3ccc(CC(N)=O)cc3)c3ccccc23)cc1	-121	3	1	-182	21*	-1	17	-18
CCCOc1ccc(Br)cc1CSC(=N)N	0	4	-2	0	35*	6	18	-15
O=C(OCc1cn(Cc2cccc(F)c2F)nn1)N1CCOCC1	2	.	.	0	13	.	.	.
CCOC(=O)[C@]12CCCC=C1N(CCCOC)C(=O)[C@@H]2CC(=O)NCc1ccc(OC)c(OC)c1	-1	.	.	-1	15	.	.	.
O=C(O)C1CCCCC1C(=O)NCCCN1CCCC1=O (stereo not given)	-1	6	15	-3	-3	0	.	.
COc1ccc(S[C@]2(C(=O)N(C)C)CC(=O)N(c3ccc(Cl)cc3)[C@@H]2c2ccc(OC)cc2)cc1	4	.	.	2	-11	.	.	.
CC(N)c1csc(Nc2nncc3ccccc23)n1 (stereo not given)	-37	.	.	-45	23*	.	2	-8
S=c1[nH]nc(-c2ccc(Cl)cc2)n1/N=C/C=C/c1ccco1	-5	-15	20	-14	25*	-20	30*	3
COc1cc(C(=O)NNc2nc3cc4c(cc3s2)OCO4)cc(OC)c1OC	-13	-37	6	-10	19*	-22	18	-5
S=C(NCC1CCCO1)Nc1ccc(Cl)cc1Cl (stereo not given)	6	3	2	-1	25*	-7	3	-4
Cc1cc(C)c2nc(NNC(=O)c3cc(-c4cccs4)nc4ccccc34)sc2c1	-72	3	6	-94	37*	5	34*	0	535nm interf DR=>122
Cc1ccccc1OCC(=O)NNC(=S)NC(=O)c1ccccc1[N+](=O)[O-]	-1	4	-4	-1	23*	-3	28*	-4	535nm interf DR=>122
CC(C)CCNC(=O)COc1ccc2c3c(c(=O)oc2c1)CCC3	-14	2	9	-25	-3	1	.	.

Bioassay records (PubChem)
